Values joined by “and” are separate entries in the source; they are usually repeats but may differ in a detail not shown here. Identical values can stand only once.
How the values were obtained:
[1] = system: Canis familiaris; assay: Percent change in blood pressure in anesthetized dogs at 1 mg/kg; format: functional, Canis lupus familiaris
Outline: (§1)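 Acutely instrumented anesthetized dogs, 30 min control period. Drug in saline or dilute HCl/NaOH diluted with saline, given i.v. cumulatively, 0.1 ml/kg over 1 min. Half-log doses 0.01–1.0 mg/kg, 10-30 min between doses. One compound per dog. Heart rate, aortic pressure and LV dP/dtmax recorded as change from preceding baseline. Values are means of two experiments.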

[2] = system: Canis familiaris; assay: Percent change in heart rate in anesthetized dogs at 0.31 mg/kg; format: functional, Canis lupus familiaris; outline: as §1
[3] = system: Canis familiaris; assay: Percent change in dP/dtmax (contractility) in anesthetized dogs at 1 mg/kg; format: functional, Canis lupus familiaris; outline: as §1
[4] = system: Canis familiaris; assay: Percent change in heart rate in anesthetized dogs at a 0.01 mg/kg; format: functional, Canis lupus familiaris; outline: as §1
[5] = system: Canis familiaris; assay: Percent change in blood pressure in anesthetized dogs at 0.01 mg/kg; format: functional, Canis lupus familiaris; outline: as §1
[6] = system: Canis familiaris; assay: Percent change in blood pressure in anesthetized dogs at 0.1 mg/kg; format: functional, Canis lupus familiaris; outline: as §1
[7] = system: Canis familiaris; assay: Percent change in heart rate in anesthetized dogs at 1 mg/kg; format: functional, Canis lupus familiaris; outline: as §1
[8] = system: Canis familiaris; assay: Percent change in blood pressure in anesthetized dogs at 0.31 mg/kg; format: functional, Canis lupus familiaris; outline: as §1
[9] = system: Canis familiaris; assay: Percent change in blood pressure in anesthetized dogs at 0.03 mg/kg; format: functional, Canis lupus familiaris; outline: as §1
[10] = system: Canis familiaris; assay: Percent change in heart rate in anesthetized dogs at 0.03 mg/kg; format: functional, Canis lupus familiaris; outline: as §1
[11] = system: Canis familiaris; assay: Percent change in heart rate in anesthetized dogs at 0.1 mg/kg; format: functional, Canis lupus familiaris; outline: as §1
[12] = system: Canis familiaris; assay: Percent change in heart rate in anesthetized dogs; format: functional, Canis lupus familiaris; outline: as §1
[13] = system: Canis familiaris; assay: Percent change in dP/dtmax was measured in anesthetized dogs at a dose of 0.01 mg/kg; format: functional, Canis lupus familiaris; outline: as §1
[14] = target: Phosphodiesterase 3 (Cavia porcellus); assay: Inhibition of guinea pig phosphodiesterase type III
[15] = target: Phosphodiesterase 3 (Cavia porcellus); assay: as above; remark: listed apart in the source
[16] = system: Canis familiaris; assay: Percent change in blood pressure in anesthetized dogs 1 mg/kg; format: functional, Canis lupus familiaris; outline: as §1

Row | IC50 [14] [µM] | IC50 [15] [µM] | Compound | Change [1] [%] | Change [2] [%] | Change [3] [%] | Change [4] | Change [5] [%] | Change [6] [%] | Change [7] [%] | Change [8] [%] | Change [9] [%] | Change [10] [%] | Change [11] [%] | Change [12] [%] | Change [13] | Change [16] [%]
1 | 128 | – | COc1ccc(-c2nc(C3=NNC(=O)CC3)cn2C)cc1OC | 1.5 | 5 | 0 | 2.5 | -1 | -0.25 | 8.5 | 0 | -1.25 | 0.5 | 1.5 | – | 2% and 2.5% and 9.5% | –
2 | – | 75 | COc1ccc(-c2nc(-c3ccc(O)nn3)cn2C)cc1OC | -4.5 | -1 | 13 | 1.5% | 0 | 0 | 0.5 | -1 | 1.5 | 1 | -0.5 | – | 3.5% and 6% and 4.5% and 5% | –
3 | – | 38 | Cn1c(C2=NNC(=O)CC2)cnc1-c1ccccc1 | -2.25 | 5 | 30.5 | 3% | 1.75 | 1.5 | 5.5 | 0 | 1.75 | 3.5 | 4.5 | – | 7% and 10% and 11% and 16.5% | –
4 | – | 160 | Cn1c(-c2ccc(O)nn2)cnc1-c1ccccc1 | -2.5 | -3 | 17 | -0.5% | 1.5 | -1.75 | -1.5 | -0.25 | 0.75 | -1 | -1.5 | – | – | –
5 | – | 12.1 | Cn1cc(C2=NNC(=O)CC2)nc1-c1ccccc1 | -31.8 | 34 | 95 | 3.5% | -1.2 | -11.8 | 29.5 | -23.2 | -5 | 13 | 29.5 | – | – | –

The remaining lines, values behind:

Row | Compound | IC50 [14] [µM] | IC50 [15] [µM] | Change [1] [%] | Change [2] [%] | Change [3] [%] | Change [4] | Change [5] [%] | Change [6] [%] | Change [7] [%] | Change [8] [%] | Change [9] [%] | Change [10] [%] | Change [11] [%] | Change [12] [%] | Change [13] | Change [16] [%]
6 | Cn1cc(-c2ccc(O)nn2)nc1-c1ccccc1 | – | – | -31.25 | 50.5 | 186 | 1.5% | -1.5 | -6.5 | 63.5 | -15.75 | -0.25 | 9.5 | 21.5 | – | – | –
7 | O=C1CCC(c2ccc(-n3ccnc3)cc2)=NN1 [IMAZODAN] | – | – | -22.4 | 19.2 | – | 0% | -0.7 | -5.3 | – | -13.2 | -4.1 | 5.6 | 6.2 | 33.8 | – | –
8 | Oc1ccc(-c2ccc(-c3ncc[nH]3)cc2)nn1 | – | – | – | 30.5 | – | 1.5% | -1 | -26 | – | -26.5 | -2.5 | 12.5 | 31.5 | – | – | –
9 | Cl.O=C1CCC(c2cn(Cc3ccccc3)c(-c3ccccc3)n2)=NN1 | – | – | -4.75 | 18.5 | 3 | 2% | 1 | 0 | 8 | -4.5 | -0.5 | 1.5 | 19 | – | 2.5% and 4.5% and 12.5% and 10.5% | –
10 | Oc1ccc(-c2cn(Cc3ccccc3)c(-c3ccccc3)n2)nn1 | – | – | – | 3 | 55 | 3% | 8.5 | 8 | 8 | 3 | 6.5 | -1 | -1 | – | 21% and 29% and 17% and 28% | 2

Reference: ChEMBL document CHEMBL1123399, “Cardiotonic agents. 3. Synthesis and biological activity of novel 6-(substituted 1H-imidazol-4(5)-yl)-3(2H)-pyridazinones” (J Med Chem, 1986)
